Measurements as given in ChEMBL document CHEMBL1123594, “Antiradiation compounds. 20. 1-Methylquinolinium(and pyridinium)-2-dithioacetic acid derivatives” (J Med Chem, 1987).

Tests used:
Mus musculus [1] = experiment: Percent protective effect was determined in mice using 1000 rads for 30 min after administration of 25 mg/kg; format: functional
Mus musculus [2] = experiment: Percent survival was determined over a period of 30 days after intraperitoneal administration of a dose of 75 mg/kg in mice; format: functional
Summary of the method: (§1)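 Female C57 B16 mice (18-20 g), groups of 10, dosed ip in water or 10-20% aqueous ethanol (sometimes with Klucel or a Tween). Whole-body 1000-rad γ-irradiation 30 min after dosing. Survival was followed over 30 days, and animals alive beyond 30 days were counted as protected. Testing was done at Walter Reed Army Institute of Research.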

Mus musculus [3] = experiment: Percent survival was determined over a period of 30 days after intraperitoneal administration of a dose of 37.5 mg/kg in mice; format: functional; settings: ip, 720 h; summary of the method: as §1
[4] = Toxic dose was determined after (ip) administration of a dose of 75 mg/kg in mice at 1000-rad-gamma-radiation for 30 mins; format: toxicity, organism-based; parameters: dose 75 mg/kg; settings: mouse, in vivo
Summary of the method: (§2)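 Drug-toxicity deaths were counted within the radioprotection groups: 10 female C57 B16 mice, dosed by the route stated, then given whole-body 1000-rad γ-irradiation 30 min later. Deaths attributed to compound toxicity occurred before day 5 and were scored separately from the 30-day survival count.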

Mus musculus [5] = experiment: Percent survival was determined over a period of 30 days after intraperitoneal administration of a dose of 18.8 mg/kg in mice; format: functional; settings: ip, 720 h; summary of the method: as §1
Mus musculus [6] = experiment: Percent survival was determined over a period of 30 days after intraperitoneal administration of a dose of 9.4 mg/kg in mice; format: functional; settings: ip, 720 h; summary of the method: as §1
[7] = Toxic dose was determined after (ip) administration of a dose of 9.4 mg/kg in mice at 1000-rad-gamma-radiation for 30 mins; format: toxicity, organism-based; parameters: dose 9.4 mg/kg; settings: mouse, in vivo; summary of the method: as §2
Mus musculus [8] = experiment: Percent survival was determined over a period of 30 days after intraperitoneal administration of a dose of 4.7 mg/kg in mice; format: functional; settings: ip, 720 h; summary of the method: as §1
Mus musculus [9] = experiment: Percent survival was determined over a period of 30 days after intraperitoneal administration of a dose of 2.3 mg/kg in mice; format: functional; settings: ip, 720 h; summary of the method: as §1
Mus musculus [10] = species on record: Mus musculus; experiment: Percent protective effect was determined in mice using 825 rads for 30 min; format: functional
Mus musculus [11] = experiment: Percent protective effect was determined in mice using 825 rads for 30 min after administration of 350 mg/kg; format: functional
[12] = Toxic dose was determined after (ip) administration of a dose of 37.5 mg/kg in mice at 1000-rad-gamma-radiation for 30 mins; format: toxicity, organism-based; parameters: dose 37.5 mg/kg; settings: mouse, in vivo; summary of the method: as §2
Mus musculus [13] = experiment: Percent survival was determined over a period of 30 days after intraperitoneal administration of a dose of 1.2 mg/kg in mice; format: functional; settings: ip, 720 h; summary of the method: as §1
Mus musculus [14] = experiment: Percent survival was determined over a period of 30 days after intraperitoneal administration of a dose of 0.6 mg/kg in mice; format: functional; settings: ip, 720 h; summary of the method: as §1
[15] = Toxic dose was determined after (ip) administration of a dose of 2.3 mg/kg in mice at 1000-rad-gamma-radiation for 30 mins; format: toxicity, organism-based; parameters: dose 2.3 mg/kg; settings: mouse, in vivo; summary of the method: as §2
Mus musculus [16] = experiment: Percent protective effect was determined in mice using 849 rads for 30 min after (po) administration of 600 mg/kg; format: functional
Mus musculus [17] = experiment: Percent protective effect was determined in mice using 849 rads for 30 min after (ip) administration of 600 mg/kg; format: functional
Mus musculus [18] = experiment: Percent survival was determined over a period of 30 days after oral administration of a dose of 150 mg/kg in mice; format: functional; settings: 720 h
Summary of the method: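 Female C57 B16 mice (18-20 g), groups of 10, dosed orally. Whole-body 1000-rad γ-irradiation 30 min after dosing. Percent survival was scored over 30 days, with mice surviving beyond 30 days counted as protected.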

Mus musculus [19] = experiment: Percent survival was determined over a period of 30 days after intraperitoneal administration of a dose of 150 mg/kg in mice; format: functional; settings: ip, 720 h; summary of the method: as §1
[20] = Toxic dose was determined after (po) administration of a dose of 300 mg/kg in mice at 1000-rad-gamma-radiation for 30 mins; format: toxicity, organism-based; parameters: dose 300 mg/kg; settings: mouse, in vivo; summary of the method: as §2
[21] = Toxic dose was determined after (ip) administration of a dose of 150 mg/kg in mice at 1000-rad-gamma-radiation for 30 mins; format: toxicity, organism-based; parameters: dose 150 mg/kg; settings: mouse, in vivo; summary of the method: as §2
Mus musculus [22] = experiment: Percent survival was determined over a period of 30 days after intraperitoneal administration of a dose of 9.38 mg/kg in mice; format: functional; settings: ip, 720 h; summary of the method: as §1
[23] = Toxic dose was determined after (ip) administration of a dose of 9.38 mg/kg in mice at 1000-rad-gamma-radiation for 30 mins; format: toxicity, organism-based; parameters: dose 9.38 mg/kg; settings: mouse, in vivo; summary of the method: as §2
Mus musculus [24] = experiment: Percent survival was determined over a period of 30 days after intraperitoneal administration of a dose of 4.69 mg/kg in mice; format: functional; settings: ip, 720 h; summary of the method: as §1
Mus musculus [25] = experiment: Percent survival was determined over a period of 30 days after intraperitoneal administration of a dose of 2.34 mg/kg in mice; format: functional; settings: ip, 720 h; summary of the method: as §1

For `N#CC(C#N)=C([S-])[S-].[Zn+2]`, the Protective effect (Mus musculus [1]) was <25%.
With `CN(C)CCNC(=Cc1ccc2ccccc2[n+]1C)NCCN(C)C.[I-]` the survival at 75 mg/kg (Mus musculus [2]; Mus musculus, ip, 720 h) was 0%, the survival at 37.5 mg/kg (Mus musculus [3]) was 0% and the LD50 at 0.5 h [4] was 90 mg/kg. It also gave a survival at 18.8 mg/kg (Mus musculus [5]) of 0%.
`CCSC(=Cc1cccc[n+]1C)SCC.[I-]` showed a survival at 9.4 mg/kg (Mus musculus [6]) of 20%, an LD50 at 0.5 h [7] of 20 mg/kg and a survival at 4.7 mg/kg (Mus musculus [8]) of 0%.
For `CS/C(=C\c1ccc2ccccc2[n+]1C)N1CCN(CCCO)CC1.[I-]`, the survival at 9.4 mg/kg (Mus musculus [6]) was 30%, the LD50 at 0.5 h [7] was > 10 mg/kg and the survival at 4.7 mg/kg (Mus musculus [8]) was 0%. For the same molecule, the survival at 2.3 mg/kg (Mus musculus [9]) was 0%.
With `C=CCSC(=S)C[n+]1ccccc1.[Cl-]` the Protective effect (Mus musculus [10]) was >17%.
For `CSC(=Cc1cccc(C=C(SC)SC)[n+]1C)SC.[I-]`, the survival at 9.4 mg/kg (Mus musculus [6]) was 30%, the LD50 at 0.5 h [7] was 25 mg/kg and the survival at 4.7 mg/kg (Mus musculus [8]) was 10%. It also gave a survival at 2.3 mg/kg (Mus musculus [9]) of 10%.
`CSC(=Cc1c2ccccc2cc[n+]1C)SC.[I-]` showed a survival at 9.4 mg/kg (Mus musculus [6]) of 20%, an LD50 at 0.5 h [7] of 15 mg/kg and a survival at 4.7 mg/kg (Mus musculus [8]) of 0%. The survival at 2.3 mg/kg (Mus musculus [9]) was 0%.
For `NC(=O)c1ccc[n+](CC(=S)[S-])c1`, the Protective effect (Mus musculus [10]) was >45%.
For `N#CC(C#N)=C([S-])[S-].[K+].[K+]`, the Protective effect (Mus musculus [11]) was >25%.
With `CS/C(=C\c1ccc2ccccc2[n+]1C)NCCCO.[I-]` the survival at 9.4 mg/kg (Mus musculus [6]) was 0%, the LD50 at 0.5 h [12] was 50 mg/kg and the survival at 37.5 mg/kg (Mus musculus [3]) was 0%. It also gave a survival at 18.8 mg/kg (Mus musculus [5]) of 0%.
With `COCCN/C(=C/c1ccc2ccccc2[n+]1C)SC.[I-]` the survival at 9.4 mg/kg (Mus musculus [6]) was 0%, the LD50 at 0.5 h [12] was 50 mg/kg and the survival at 37.5 mg/kg (Mus musculus [3]) was 0%. For the same molecule, the survival at 18.8 mg/kg (Mus musculus [5]) was 0%.
Work on `CCCCSC(=Cc1cccc[n+]1C)SCCCC.[I-]` yielded a survival at 1.2 mg/kg (Mus musculus [13]) of 10%, a survival at 0.6 mg/kg (Mus musculus [14]) of 0% and an LD50 at 0.5 h [15] of 3 mg/kg. For the same molecule, the survival at 2.3 mg/kg (Mus musculus [9]) was 30%.
`N#CC(C(=O)N1CCCC1)=C([S-])[S-].[K+].[K+]` gave a Protective effect (Mus musculus [16]) of 30% and a Protective effect (Mus musculus [17]) of 80%.
In the case of `CSC(=Cc1ccc2ccccc2[n+]1C)SC.[I-]`, the survival at 150 mg/kg (Mus musculus [18]) was 10%, the survival at 150 mg/kg (Mus musculus [19]) was 60% and the LD50 at 0.5 h [20] was > 300 mg/kg. For the same molecule, the Survival (Mus musculus [2]; 75 mg/kg) was 0%, the survival at 37.5 mg/kg (Mus musculus [3]) was 0% and the LD50 at 0.5 h [21] was 300 mg/kg.
Work on `CS/C(=C\c1ccc2cc(C)ccc2[n+]1C)N1CCOCC1.[I-]` yielded a survival at 9.38 mg/kg (Mus musculus [22]) of 60%, an LD50 at 0.5 h [23] of 15 mg/kg and a survival at 4.69 mg/kg (Mus musculus [24]) of 0%. It also gave a survival at 2.34 mg/kg (Mus musculus [25]) of 0%.
